Results taken from ChEMBL document CHEMBL3860041, “Synthesis, biological evaluation and molecular modeling study of some new methoxylated 2-benzylthio-quinazoline-4(3H)-ones as nonclassical antifolates” (Bioorg Med Chem Lett, 2016).

Key:
Dihydrofolate reductase = target: T1, Dihydrofolate reductase (Bos taurus, UniProt P00376); assay: Inhibition of bovine liver DHFR preincubated for 2 mins followed by addition of FH2 as substrate and NADPH
T1 sequence (P00376 whole entry): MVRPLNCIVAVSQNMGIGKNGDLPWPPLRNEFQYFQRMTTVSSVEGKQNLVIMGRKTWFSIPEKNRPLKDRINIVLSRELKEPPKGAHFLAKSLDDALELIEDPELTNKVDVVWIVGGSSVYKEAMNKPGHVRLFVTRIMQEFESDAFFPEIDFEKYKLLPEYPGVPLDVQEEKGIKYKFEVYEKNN

[1] = Growth inhibition of human HOP92 cells at 10 uM after 48 hrs by SRB assay relative to control; assay type: functional; conditions: HOP-92, 48 h, read-out: GI
In short: (§1)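 NCI 60-cell-line panel, nine tumor subpanels; compounds tested at a single dose of 10 μM in the primary screen.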

[2] = Growth inhibition of human NCI-322M cells at 10 uM after 48 hrs by SRB assay relative to control; assay type: functional; conditions: read-out: GI; in short: as §1
[3] = Growth inhibition of human NCI-H460 cells at 10 uM after 48 hrs by SRB assay relative to control; assay type: functional; conditions: NCI-H460, 48 h, read-out: GI; in short: as §1
[4] = Growth inhibition of human NCI-H522 cells at 10 uM after 48 hrs by SRB assay relative to control; assay type: functional; conditions: NCI-H522, 48 h, read-out: GI; in short: as §1
[5] = Growth inhibition of human HCC2998 cells at 10 uM after 48 hrs by SRB assay relative to control; assay type: functional; conditions: HCC 2998, 48 h, read-out: GI; in short: as §1
[6] = Growth inhibition of human HCT15 cells at 10 uM after 48 hrs by SRB assay relative to control; assay type: functional; conditions: HCT-15, 48 h, read-out: GI; in short: as §1
[7] = Growth inhibition of human HT-29 cells at 10 uM after 48 hrs by SRB assay relative to control; assay type: functional; conditions: HT-29, 48 h, read-out: GI; in short: as §1
[8] = Growth inhibition of human KM12 cells at 10 uM after 48 hrs by SRB assay relative to control; assay type: functional; conditions: KM12, 48 h, read-out: GI; in short: as §1
[9] = Growth inhibition of human SW620 cells at 10 uM after 48 hrs by SRB assay relative to control; assay type: functional; conditions: SW-620, 48 h, read-out: GI
In short: (§2)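 Primary screen across the full NCI 60 human tumour cell line panel, which covers nine tumour subpanels. A single dose of 10 μM was applied to each line, and growth was recorded for each cell line.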

[10] = Growth inhibition of human SF295 cells at 10 uM after 48 hrs by SRB assay relative to control; assay type: functional; conditions: SF-295, 48 h, read-out: GI; in short: as §1
[11] = Growth inhibition of human SF539 cells at 10 uM after 48 hrs by SRB assay relative to control; assay type: functional; conditions: SF-539, 48 h, read-out: GI; in short: as §1
[12] = Growth inhibition of human U251 cells at 10 uM after 48 hrs by SRB assay relative to control; assay type: functional; conditions: U-251, 48 h, read-out: GI; in short: as §2
[13] = Growth inhibition of human M14 cells at 10 uM after 48 hrs by SRB assay relative to control; assay type: functional; conditions: M14, 48 h, read-out: GI; in short: as §1
[14] = Growth inhibition of human SK-MEL-28 cells at 10 uM after 48 hrs by SRB assay relative to control; assay type: functional; conditions: SK-MEL-28, 48 h, read-out: GI; in short: as §2
[15] = Growth inhibition of human UACC62 cells at 10 uM after 48 hrs by SRB assay relative to control; assay type: functional; conditions: UACC-62, 48 h, read-out: GI; in short: as §2
[16] = Growth inhibition of human IGROV1 cells at 10 uM after 48 hrs by SRB assay relative to control; assay type: functional; conditions: IGROV-1, 48 h, read-out: GI; in short: as §1
[17] = Growth inhibition of human OVCAR8 cells at 10 uM after 48 hrs by SRB assay relative to control; assay type: functional; conditions: OVCAR-8, 48 h, read-out: GI; in short: as §1
[18] = Growth inhibition of human Caki1 cells at 10 uM after 48 hrs by SRB assay relative to control; assay type: functional; conditions: CAKI-1, 48 h, read-out: GI; in short: as §1
[19] = Growth inhibition of human PC3 cells at 10 uM after 48 hrs by SRB assay relative to control; assay type: functional; conditions: PC-3, 48 h, read-out: GI; in short: as §1
[20] = Growth inhibition of human MCF7 cells at 10 uM after 48 hrs by SRB assay relative to control; assay type: functional; conditions: MCF7, 48 h, read-out: GI; in short: as §1
[21] = Growth inhibition of human MDA-MB-231 cells at 10 uM after 48 hrs by SRB assay relative to control; assay type: functional; conditions: MDA-MB-231, 48 h, read-out: GI; in short: as §1
Cancer cell lines [22] = assay: Potency index, ratio of 5-fluorouracil GI50 to compound GI50 for human breast cancer cells; assay type: functional
In short: (§3)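 GI50 for each cell line came from NCI panel testing over a 5-log dose range, with 5-fluorouracil tested alongside as the reference drug. The index relates the 5-fluorouracil GI50 to the compound GI50 within each tumour subpanel.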

Cancer cell lines [23] = assay: Potency index, ratio of 5-fluorouracil GI50 to compound GI50 for human prostate cancer cells; assay type: functional; in short: as §3
Cancer cell lines [24] = assay: Potency index, ratio of 5-fluorouracil GI50 to compound GI50 for human renal cancer cells; assay type: functional; in short: as §3
Cancer cell lines [25] = assay: Potency index, ratio of 5-fluorouracil GI50 to compound GI50 for human ovarian cancer cells; assay type: functional; in short: as §3
Melanoma cell = assay: Potency index, ratio of 5-fluorouracil GI50 to compound GI50 for human melanoma cells; assay type: functional; in short: as §3
Cancer cell lines [26] = assay: Potency index, ratio of 5-fluorouracil GI50 to compound GI50 for human colon cancer cells; assay type: functional; in short: as §3
Cancer cell lines [27] = assay: Potency index, ratio of 5-fluorouracil GI50 to compound GI50 for human non-small cell lung cancer cells; assay type: functional; in short: as §3
[28] = Growth inhibition of human leukemia cells after 48 hrs by SRB assay; assay type: functional; conditions: Leukemia cell; for CC50: read-out: LC50 (the source's name)
In short: (§4)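 Follow-up NCI panel testing over a 5-log dose range for each cell line. GI50, TGI and LC50 were monitored, with 5-fluorouracil run as the positive control. Values are grouped by tumour subpanel.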

[29] = Growth inhibition of human melanoma cells after 48 hrs by SRB assay; assay type: functional; conditions: Melanoma cell; in short: as §4
[30] = Growth inhibition of human renal cancer cells after 48 hrs by SRB assay; assay type: functional; conditions: Cancer cell lines; in short: as §4
[31] = Growth inhibition of human prostate cancer cells after 48 hrs by SRB assay; assay type: functional; conditions: Cancer cell lines; in short: as §4
[32] = Growth inhibition of human breast cancer cells after 48 hrs by SRB assay; assay type: functional; conditions: Cancer cell lines; in short: as §4
[33] = Growth inhibition of human RPMI8226 cells at 10 uM after 48 hrs by SRB assay relative to control; assay type: functional; conditions: RPMI-8226, 48 h, read-out: GI; in short: as §1
[34] = Growth inhibition of human OVCAR3 cells at 10 uM after 48 hrs by SRB assay relative to control; assay type: functional; conditions: OVCAR-3, 48 h, read-out: GI; in short: as §1

COc1ccc(-n2c(SCc3cc(OC)c(OC)c(OC)c3)nc3ccc(C)cc3c2=O)c(OC)c1
IC50 (Dihydrofolate reductase): 3 µM
inhibition of growth at 10 µM [1]: 77.3%
inhibition of growth at 10 µM [2]: 72%
inhibition of growth at 10 µM [3]: 95.4%
inhibition of growth at 10 µM [4]: < 10%
inhibition of growth at 10 µM [5]: 54.5%
inhibition of growth at 10 µM [6]: 76.4%
inhibition of growth at 10 µM [7]: 88.8%
inhibition of growth at 10 µM [8]: 81.9%
inhibition of growth at 10 µM [9]: 27.9%
inhibition of growth at 10 µM [10]: 93.7%
inhibition of growth at 10 µM [11]: 80%
inhibition of growth at 10 µM [12]: 75.2%
inhibition of growth at 10 µM [13]: 88.8%
inhibition of growth at 10 µM [14]: 59.2%
inhibition of growth at 10 µM [15]: 75.6%
inhibition of growth at 10 µM [16]: 64.3%
inhibition of growth at 10 µM [17]: 54.5%
inhibition of growth at 10 µM [18]: 86.7%
inhibition of growth at 10 µM [19]: 91.3%
inhibition of growth at 10 µM [20]: 84.6%
inhibition of growth at 10 µM [21]: 55.2%
RatioGI50 (Cancer cell lines [22]): 2 - 10
RatioGI50 (Cancer cell lines [23]): 2 - 10
RatioGI50 (Cancer cell lines [24]): 2 - 10
RatioGI50 (Cancer cell lines [25]): 2 - 10
RatioGI50 (Melanoma cell): 2 - 10
RatioGI50 (Cancer cell lines [26]): 2 - 10
RatioGI50 (Cancer cell lines [27]): 2 - 10
GI50 [28]: 2.5 µM
TGI [28]: 56.2 µM
CC50 [28]: > 100 µM
GI50 [29]: 4.2 µM
LC50 [29]: 89.9 µM
TGI [29]: 77.4 µM
GI50 [30]: 15.4 µM
LC50 [30]: > 100 µM
TGI [30]: 92.5 µM
GI50 [31]: 3.7 µM
LC50 (concentration killing 50% of cells) [31]: > 100 µM
TGI [31]: > 100 µM
GI50 [32]: 4.1 µM
LC50 [32]: > 100 µM
TGI [32]: 84.9 µM

COc1cc(CSc2nc3ccc(C)cc3c(=O)n2-c2ccccc2)cc(OC)c1OC
IC50 (Dihydrofolate reductase): 7 µM
inhibition of growth at 10 µM [33]: 45.1%
inhibition of growth at 10 µM [1]: 32.1%
inhibition of growth at 10 µM [2]: 52.6%
inhibition of growth at 10 µM [3]: 79.8%
inhibition of growth at 10 µM [4]: 91.7%
inhibition of growth at 10 µM [5]: 50.3%
inhibition of growth at 10 µM [6]: 69.9%
inhibition of growth at 10 µM [7]: 85.7%
inhibition of growth at 10 µM [8]: 74.7%
inhibition of growth at 10 µM [9]: 70.3%
inhibition of growth at 10 µM [10]: 67.2%
inhibition of growth at 10 µM [11]: 96.5%
inhibition of growth at 10 µM [12]: 61.5%
inhibition of growth at 10 µM [13]: 82.8%
inhibition of growth at 10 µM [14]: 47.9%
inhibition of growth at 10 µM [15]: 79.2%
inhibition of growth at 10 µM [16]: 66.8%
inhibition of growth at 10 µM [17]: 47.2%
inhibition of growth at 10 µM [18]: 72.4%
inhibition of growth at 10 µM [19]: 51%
inhibition of growth at 10 µM [20]: 80.1%
inhibition of growth at 10 µM [21]: 62.1%
RatioGI50 (Cancer cell lines [22]): 10
RatioGI50 (Cancer cell lines [23]): 10
RatioGI50 (Cancer cell lines [24]): 10
RatioGI50 (Cancer cell lines [25]): 10
RatioGI50 (Melanoma cell): 10
RatioGI50 (Cancer cell lines [26]): 10
RatioGI50 (Cancer cell lines [27]): 10
GI50 [28]: 1.8 µM
TGI [28]: > 100 µM
CC50 [28]: > 100 µM
GI50 [29]: 3.9 µM
LC50 [29]: > 100 µM
TGI [29]: 82.2 µM
GI50 [30]: 4.2 µM
LC50 [30]: > 100 µM
TGI [30]: 76.9 µM
GI50 [31]: 3.4 µM
LC50 (concentration killing 50% of cells) [31]: > 100 µM
GI50 [32]: 2.3 µM
LC50 [32]: > 100 µM
TGI [32]: 84.3 µM

COc1ccc(CSc2nc3cc(OC)c(OC)cc3c(=O)n2-c2ccc(OC)cc2OC)cc1
IC50 (Dihydrofolate reductase): 0.3 µM
inhibition of growth at 10 µM [33]: 36.3%
inhibition of growth at 10 µM [1]: 24.5%
inhibition of growth at 10 µM [2]: 19.4%
inhibition of growth at 10 µM [3]: < 10%
inhibition of growth at 10 µM [4]: 31.4%
inhibition of growth at 10 µM [5]: < 10%
inhibition of growth at 10 µM [6]: 19.4%
inhibition of growth at 10 µM [7]: 12%
inhibition of growth at 10 µM [8]: 21.9%
inhibition of growth at 10 µM [9]: < 10%
inhibition of growth at 10 µM [10]: 10.4%
inhibition of growth at 10 µM [11]: < 10%
inhibition of growth at 10 µM [12]: < 10%
inhibition of growth at 10 µM [13]: < 10%
inhibition of growth at 10 µM [14]: < 10%
inhibition of growth at 10 µM [15]: 19.8%
inhibition of growth at 10 µM [16]: 14%
inhibition of growth at 10 µM [34]: < 10%
inhibition of growth at 10 µM [17]: 10.8%
inhibition of growth at 10 µM [18]: 31.3%
inhibition of growth at 10 µM [19]: 44.4%
inhibition of growth at 10 µM [20]: 16.9%
inhibition of growth at 10 µM [21]: 24.6%
